The results in this text go back to PMC11951139 (Journal of Agricultural and Food Chemistry, 2025).

“Also recorded” adds a separate entry of the source.

One assay has as its target DmATG8a (Drosophila melanogaster, UniProt Q9W2S2). The assay can be described thus: Microscale thermophoresis. Conditions: for Kd: Kd value (binding affinity with DmATG8a), MST, fluorescently labeled DmATG8a. The format is binding. In short, it runs like this:
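Wild-type DmATG8a expressed from pET-32a in E. coli BL21(DE3), induced with 1 mM IPTG at 20 °C for 16 h. Purified by His-tag affinity, TEV tag removal and size exclusion in 20 mM Tris-HCl, 300 mM NaCl, pH 7.5. Protein labelled with RED-NHS dye. Test compounds and tryptophan run as 16-point dilutions from 0.06 to 2000 μM, 5 min in the dark, then MST on a Monolith NT.115.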
On the technique in general: MST reads how a fluorescent partner responds to local heating, with and without ligand.

For assay [1], the system named is D. melanogaster adult flies. The assay can be described thus: Insecticidal activity, combined gastric poisoning and contact method. It is filed as in vivo, Drosophila melanogaster. As to conditions: for insecticidal activity: 500 μg/mL, adult flies, mortality after 24 h. In outline:
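Adult fruit flies, about twenty 2-day-old per dish. Apple slices soaked 1 min in test solution, then placed in the Petri dish, combining ingestion and contact exposure. Triplicate per treatment, with water as negative and avermectin as positive control. Held at 24 ± 1 °C, 75 ± 5% RH, 16 h light:8 h dark. Mortality scored at 24 h by gently touching insects with a brush.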

The next assay has as its system DmATG8a^K48A. The assay can be described thus: MST binding to the DmATG8a K48A mutant. More on the design: species or system Drosophila melanogaster. Conditions: 25 °C. In short, it runs like this:
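K48A point mutant of DmATG8a made by site-directed mutagenesis in pET-32a. Expressed and purified as for wild type: E. coli BL21(DE3), His-tag affinity, TEV cleavage, desalting. Binding of the test indole assessed by microscale thermophoresis with fluorescently labelled protein.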

Sequence of DmATG8a (Q9W2S2 1-121): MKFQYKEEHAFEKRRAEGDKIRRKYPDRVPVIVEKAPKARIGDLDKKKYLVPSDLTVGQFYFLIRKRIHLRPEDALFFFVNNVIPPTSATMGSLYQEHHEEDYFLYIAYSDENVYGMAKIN

In general, Kd refers to the constant that tells how readily two partners part at equilibrium. Low values mean tighter binding, high ones weaker binding. For the molecule `N[C@@H](Cc1c[nH]c2ccccc12)C(=O)O` [tryptophan, reference compound], the affinity on DmATG8a, expressed as Kd, was 67 µM.

A word on the LC50: it is the concentration that kills 50% of the test population. Regarding `Fc1ccc2cc[nH]c2c1` [6-fluoroindole], the insecticidal activity in assay [1] is given as 100%. In addition, the LC50 in assay [1] (Drosophila melanogaster, 24 h) is 169 µg/mL. Further, the “fold lower Kd than tryptophan” value at DmATG8a (Kd of 6-fluoroindole versus Kd of tryptophan) is on record as “approximately 19 fold”. In addition, binding on DmATG8a was put at a Kd of 3.54 µM. In addition, in the assay on DmATG8a^K48A, the “binding to DmATG8a^K48A” value is recorded as “no affinity; also recorded: no binding”.

What is called mortality is the percentage killed. With `CC[C@H](C)[C@H]1O[C@]2(C=C[C@@H]1C)C[C@@H]1C[C@@H](C/C=C(\C)[C@@H](O[C@H]3C[C@H](OC)[C@@H](O[C@H]4C[C@H](OC)[C@@H](O)[C@H](C)O4)[C@H](C)O3)[C@@H](C)/C=C/C=C3\CO[C@@H]4[C@H](O)C(C)=C[C@@H](C(=O)O1)[C@]34O)O2` [avermectin], the insecticidal activity in assay [1] came to 100%. In addition, in assay [1] (Drosophila melanogaster, 24 h), the LC50 was 30.5 µg/mL and the mortality at 15 µg/mL is 33%.
